ChEMBL document CHEMBL1145051, “Synthesis and biological evaluation of 3-alkoxy analogues of flavone-8-acetic acid” (J Med Chem, 2003)

Legend:
2008 [1] = experiment: Direct cytotoxicity against the selected tumor cell line 2008 was determined especially on ovarian adenocarcinoma derived cells; not detected; assay type: functional, cell-based, Homo sapiens
C13 [2] = experiment: Direct cytotoxicity against the selected tumor cell line c13* was determined especially on ovarian adenocarcinoma derived cells; not detected; assay type: functional, cell-based, Homo sapiens
[3] = Indirect antitumor effect was measured as cytotoxicity with human monocytes pretreated with compounds; assay type: functional
Method in brief: (§1)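 Adherent human PBMC (Ficoll isolation, 2 h adherence, washed) pretreated 24 h with 25, 50, 100 μM in RPMI 1640/5% FCS, triplicate wells. Medium removed, C13* cells (2 × 10^3/well) cocultured 24 h, read by MTT. Three experiments; IC50 by Litchfield–Wilcoxon.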

LoVo [4] = experiment: In vitro cytotoxicity against the selected tumor cell line LoVoR arising from human colon adenocarcinoma was determined; assay type: functional, cell-based
LoVo [5] = experiment: In vitro cytotoxicity against the selected tumor cell line LoVoS arising from human colon adenocarcinoma was determined; assay type: functional, cell-based
Mus musculus [6] = organism: Mus musculus; experiment: Indirect antitumor effect was measured as cytotoxicity with murine macrophages pretreated with compounds; assay type: functional
Method in brief: (§2)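 Resident mouse peritoneal macrophages (heparinised PBS lavage, 2 h adherence) plated at 1 × 10^4 cells/well with a range of drug concentrations, triplicate wells, 24 h. Medium removed, C13* cells (2 × 10^3/well) added, cocultured 24 h. Lysis by MTT; specific cytotoxicity = [OD(macrophages+C13*) − OD(macrophages)]/OD(C13*). Three experiments; IC50 by Litchfield–Wilcoxon.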

[7] = Potency ratio was determined against LoVoR versus FAA (Flavone acetic acid); less potent; assay type: functional
Method in brief: (§3)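 Ratio IC50(FAA)/IC50(analogue) from direct 24 h MTT cytotoxicity on the named line (LoVo S, LoVo R, 2008 or C13*), concentrations up to 500 μM. IC50 values and 95% confidence limits by Litchfield–Wilcoxon method; three experiments in triplicate.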

[8] = Potency ratio was determined against LoVoS versus FAA (Flavone acetic acid); assay type: functional; method in brief: as §3
[9] = Potency ratio was determined against human monocytes versus DMXAA (Dimethylxanthenone-4-acetic acid); assay type: functional
Method in brief: (§4)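 Ratio of reference IC50 (FAA or DMXAA) to analogue IC50 in the effector-cell coculture assay: mouse peritoneal macrophages or adherent human PBMC pretreated 24 h with drug, then C13* target cells added for 24 h, lysis by MTT. IC50 and ratios by Litchfield–Wilcoxon; three experiments in triplicate.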

[10] = Potency ratio was determined against macrophages; more potent; assay type: functional; method in brief: as §4
[11] = Potency ratio was determined against murine macrophages versus FAA (Flavone acetic acid); assay type: functional; method in brief: as §4
2008 [12] = experiment: Direct cytotoxicity against the selected tumor cell line 2008 was determined especially on ovarian adenocarcinoma derived cells; assay type: functional, cell-based; settings: Homo sapiens
C13 [13] = experiment: cDirect cytotoxicity against the selected tumor cell line c13* was determined especially on ovarian adenocarcinoma derived cells; assay type: functional, cell-based; settings: Homo sapiens
[14] = Potency ratio was determined against 2008 cell line versus FAA (Flavone acetic acid); less potent; assay type: functional; method in brief: as §3
[15] = Potency ratio was determined against C13 cell line versus FAA (Flavone acetic acid); less potent; assay type: functional; method in brief: as §3
[16] = Potency ratio was determined against macrophages; assay type: functional; method in brief: as §4
C13 [17] = experiment: Direct cytotoxicity against the selected tumor cell line c13* was determined especially on ovarian adenocarcinoma derived cells; assay type: functional, cell-based; settings: Homo sapiens
LoVo [18] = experiment: In vitro cytotoxicity against the selected tumor cell line LoVoS arising from human colon adenocarcinoma was determined; not detected; assay type: functional, cell-based
Mus musculus [19] = organism: Mus musculus; experiment: Indirect antitumor effect was measured as cytotoxicity against murine macrophages; not detected; assay type: functional; method in brief: as §2
[20] = Potency ratio was determined against LoVoR versus FAA (Flavone acetic acid); assay type: functional; method in brief: as §3
[21] = Potency ratio was determined against human monocytes versus DMXAA (Dimethylxanthenone-4-acetic acid); more potent; assay type: functional; method in brief: as §4
LoVo [22] = experiment: In vitro cytotoxicity against the selected tumor cell line LoVoR arising from human colon adenocarcinoma was determined; not detected; assay type: functional, cell-based
[23] = cPotency ratio was determined against macrophages; more potent; assay type: functional; method in brief: as §4
[24] = Indirect antitumor effect was measured as cytotoxicity against human monocytes; not detected; assay type: functional; method in brief: as §1
[25] = Potency ratio was determined against human monocytes versus DMXAA (Dimethylxanthenone-4-acetic acid); less potent; assay type: functional; method in brief: as §4
[26] = Potency ratio was determined against 2008 cell line versus FAA (Flavone acetic acid); assay type: functional; method in brief: as §3
[27] = Potency ratio was determined against C13 cell line versus FAA (Flavone acetic acid); assay type: functional; method in brief: as §3
LoVo [28] = experiment: In vitro cytotoxicity against the selected tumor cell line LoVoR arising from human colon adenocarcinoma was determined

| SMILES | IC50 2008 [1] | IC50 (C13 [2]) | IC50 [3] | IC50 (LoVo [4]) | IC50 (LoVo [5]) | IC50 (Mus musculus [6]) | Potency ratio [7] | Potency ratio [8] | Potency ratio [9] | Potency ratio [11] | Potency ratio [15] | IC50 (C13 [17]) | IC50 (LoVo [18]) | IC50 (LoVo [22]) | IC50 [24] | other results |
| --- | --- | --- | --- | --- | --- | --- | --- | --- | --- | --- | --- | --- | --- | --- | --- | --- |
| COc1c(-c2cccc(C)c2)oc2c(CC(=O)O)cccc2c1=O | not detected | not detected | 113 µM | 648 µM | 697 µM | 234 µM | 0.6 | 0.8 | 1.2 | 1.2 |  |  |  |  |  | Potency ratio [10]: 2.1 |
| COc1ccc(-c2oc3c(CC(=O)O)cccc3c(=O)c2OC)cc1 |  |  | 181 µM | 556 µM | 601 µM | 238 µM | 0.7 | 0.9 | 0.7 | 1.2 | 0.4 |  |  |  |  | IC50 2008 [12]: 625 µM; IC50 (C13 [13]): 548 µM; Potency ratio [14]: 0.7; Potency ratio [16]: 1.3 |
| COc1c(-c2ccccc2)oc2c(CC(=O)O)cccc2c1=O | not detected |  |  | 627 µM | 719 µM |  | 0.6 | 0.8 |  |  | 0.3 | 757 µM |  |  |  |  |
| COc1c(-c2cccc(C(F)(F)F)c2)oc2c(CC(=O)O)cccc2c1=O | not detected | not detected | 18.3 µM | 532 µM |  |  |  |  |  |  |  |  | not detected |  |  | IC50 (Mus musculus [19]): not detected; Potency ratio [20]: 0.7; Potency ratio [21]: 7.3 |
| COc1c(-c2ccc(Cl)cc2)oc2c(CC(=O)O)cccc2c1=O | not detected |  | 105 µM |  |  | 293 µM |  |  | 1.3 | 0.9 | 0.7 | 350 µM | not detected | not detected |  | Potency ratio [23]: 2.8 |
| COc1c(-c2ccccc2Cl)oc2c(CC(=O)O)cccc2c1=O | not detected | not detected |  | 780 µM | 605 µM | 284 µM | 0.5 | 0.9 |  | 1 |  |  |  |  | not detected |  |
| COc1c(-c2ccc(C)cc2)oc2c(CC(=O)O)cccc2c1=O | not detected |  |  | 570 µM | 632 µM | 164 µM |  | 0.9 |  | 1.7 | 0.3 | 806 µM |  |  | not detected | Potency ratio [20]: 0.7 |
| COc1c(-c2ccc(F)cc2)oc2c(CC(=O)O)cccc2c1=O | not detected | not detected | 436 µM |  |  |  |  |  |  |  |  |  | not detected | not detected |  | IC50 (Mus musculus [19]): not detected; Potency ratio [25]: 0.3 |
| COc1c(-c2cccc(Cl)c2)oc2c(CC(=O)O)cccc2c1=O | not detected | not detected | 36.8 µM |  | 534 µM | 239 µM |  | 1 |  | 1.2 |  |  |  | not detected |  | Potency ratio [21]: 3.7; Potency ratio [10]: 6.5 |
| CC(C)Oc1c(-c2ccccc2)oc2c(CC(=O)O)cccc2c1=O | not detected | not detected |  | 407 µM | 815 µM | 225 µM |  | 0.7 |  | 1.3 |  |  |  |  | not detected | Potency ratio [20]: 0.9 |
| CCOc1c(-c2ccccc2)oc2c(CC(=O)O)cccc2c1=O | not detected | not detected |  |  | 611 µM | 431 µM |  | 0.9 |  | 0.7 |  |  |  | not detected | not detected |  |
| O=C(O)Cc1cccc2c(=O)cc(-c3ccccc3)oc12 [MITOFLAXONE] |  |  |  | 378 µM | 564 µM | 285 µM |  | 1 |  | 1 |  | 233 µM |  |  | not detected | IC50 2008 [12]: 421 µM; Potency ratio [26]: 1; Potency ratio [27]: 1; Potency ratio [20]: 0.6 |
| COc1c(-c2cccs2)oc2c(CC(=O)O)cccc2c1=O | not detected | not detected | 213 µM |  |  |  |  |  |  |  |  |  | not detected | not detected |  | IC50 (Mus musculus [19]): not detected; Potency ratio [25]: 0.6 |
| COc1cccc(-c2oc3c(CC(=O)O)cccc3c(=O)c2OC)c1 | not detected | not detected |  | 514 µM | 829 µM | 182 µM | 0.7 | 0.7 |  | 1.6 |  |  |  |  | not detected |  |
| COc1ccccc1-c1oc2c(CC(=O)O)cccc2c(=O)c1OC | not detected | not detected | 193 µM |  | 980 µM |  | 0.5 | 0.6 | 0.7 |  |  |  |  |  |  | IC50 (Mus musculus [19]): not detected; IC50 (LoVo [28]): 794 µM |
| COc1c(-c2ccccc2C)oc2c(CC(=O)O)cccc2c1=O | not detected |  | 127 µM |  |  | 248 µM |  |  | 1 | 1.1 | 0.4 | 524 µM | not detected |  |  | Potency ratio [10]: 1.9 |
